Test results from paper PMC8985159 (RSC Chemical Biology, 2022).
Like-named read-outs stand apart in the source and are kept apart here.

Legend:
Sirt1_134-747 = molecular target: T1, Sirt1_134-747 (Homo sapiens, UniProt Q96EB6); assay: Sirtuin deacetylation activity assay; format: biochemical
T1 sequence (Q96EB6 134-747): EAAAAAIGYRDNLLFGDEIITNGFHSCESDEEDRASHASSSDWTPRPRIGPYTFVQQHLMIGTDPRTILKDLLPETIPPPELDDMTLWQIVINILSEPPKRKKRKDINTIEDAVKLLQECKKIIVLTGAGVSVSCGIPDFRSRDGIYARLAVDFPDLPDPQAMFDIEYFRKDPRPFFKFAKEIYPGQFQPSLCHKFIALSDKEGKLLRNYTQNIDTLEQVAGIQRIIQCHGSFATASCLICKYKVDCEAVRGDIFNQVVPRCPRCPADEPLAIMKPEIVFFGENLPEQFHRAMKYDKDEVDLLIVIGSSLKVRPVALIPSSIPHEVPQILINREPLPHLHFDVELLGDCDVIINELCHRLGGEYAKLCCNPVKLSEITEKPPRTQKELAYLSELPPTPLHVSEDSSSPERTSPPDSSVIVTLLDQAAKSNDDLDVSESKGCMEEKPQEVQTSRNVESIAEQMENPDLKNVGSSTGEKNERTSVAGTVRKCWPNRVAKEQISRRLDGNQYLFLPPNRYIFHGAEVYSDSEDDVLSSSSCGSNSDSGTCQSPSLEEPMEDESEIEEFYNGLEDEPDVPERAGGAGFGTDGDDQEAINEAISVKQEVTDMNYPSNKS

Sirt2_56-356 [1] = molecular target: T2, Sirt2_56-356 (Homo sapiens, UniProt Q8IXJ6); assay: Sirtuin deacetylation activity assay; format: biochemical
T2 sequence (Q8IXJ6 56-356): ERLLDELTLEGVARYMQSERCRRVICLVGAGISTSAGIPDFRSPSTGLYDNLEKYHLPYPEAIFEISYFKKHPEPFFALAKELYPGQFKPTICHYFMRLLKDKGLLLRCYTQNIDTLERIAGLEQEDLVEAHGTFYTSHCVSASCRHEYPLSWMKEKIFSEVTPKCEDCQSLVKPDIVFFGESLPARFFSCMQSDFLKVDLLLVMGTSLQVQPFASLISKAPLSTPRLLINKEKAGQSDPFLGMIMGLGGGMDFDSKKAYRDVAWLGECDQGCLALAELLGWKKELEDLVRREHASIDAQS

Sirt2_56-356 [2] = molecular target: T2, Sirt2_56-356; assay: Sirt2 demyristoylation activity assay; format: biochemical
Sirt3_118-395 = molecular target: T3, Sirt3_118-395 (Homo sapiens, UniProt Q9NTG7); assay: Sirtuin deacetylation activity assay; format: biochemical
T3 sequence (Q9NTG7 118-395): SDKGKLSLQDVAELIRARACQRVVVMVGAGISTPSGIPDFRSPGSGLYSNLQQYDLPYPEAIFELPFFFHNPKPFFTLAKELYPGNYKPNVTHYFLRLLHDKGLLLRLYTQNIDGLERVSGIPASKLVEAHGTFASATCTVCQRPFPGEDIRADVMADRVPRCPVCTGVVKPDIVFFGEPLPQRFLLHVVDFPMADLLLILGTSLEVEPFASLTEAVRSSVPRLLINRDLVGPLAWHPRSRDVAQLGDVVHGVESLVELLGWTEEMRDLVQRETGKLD

human recombinant HDAC1 = human recombinant HDAC1 (Homo sapiens, UniProt Q13547); assay: HDAC1 activity assay; format: biochemical
Sequence of human recombinant HDAC1 (Q13547 whole entry): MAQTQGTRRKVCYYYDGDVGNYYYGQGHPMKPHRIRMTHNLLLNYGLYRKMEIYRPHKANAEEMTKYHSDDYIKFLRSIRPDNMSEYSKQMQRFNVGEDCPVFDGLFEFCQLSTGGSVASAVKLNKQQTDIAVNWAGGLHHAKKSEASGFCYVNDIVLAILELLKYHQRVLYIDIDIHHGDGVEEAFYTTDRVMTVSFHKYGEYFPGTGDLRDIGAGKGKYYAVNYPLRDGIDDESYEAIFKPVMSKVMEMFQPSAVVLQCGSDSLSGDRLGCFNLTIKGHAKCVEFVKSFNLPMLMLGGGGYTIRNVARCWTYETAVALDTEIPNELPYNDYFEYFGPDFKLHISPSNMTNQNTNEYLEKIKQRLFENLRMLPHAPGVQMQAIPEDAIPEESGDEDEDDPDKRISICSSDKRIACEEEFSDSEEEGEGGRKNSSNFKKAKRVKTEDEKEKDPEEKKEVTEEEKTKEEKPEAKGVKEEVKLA
Method in brief: (§1)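 Enzyme was incubated with serially diluted test compound in DMSO and ZMAL (added from a 126 μM solution) for 90 min at 37 °C. Stop solution (33 μM trichostatin A, 6 mg/mL trypsin) was added, followed by 30 min at 37 °C. Fluorescence read at Ex 390 / Em 460 nm.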

human recombinant HDAC6 = molecular target: T4, human recombinant HDAC6 (Homo sapiens, UniProt Q9UBN7); assay: HDAC6 activity assay; format: biochemical
T4 sequence (Q9UBN7 1-1215): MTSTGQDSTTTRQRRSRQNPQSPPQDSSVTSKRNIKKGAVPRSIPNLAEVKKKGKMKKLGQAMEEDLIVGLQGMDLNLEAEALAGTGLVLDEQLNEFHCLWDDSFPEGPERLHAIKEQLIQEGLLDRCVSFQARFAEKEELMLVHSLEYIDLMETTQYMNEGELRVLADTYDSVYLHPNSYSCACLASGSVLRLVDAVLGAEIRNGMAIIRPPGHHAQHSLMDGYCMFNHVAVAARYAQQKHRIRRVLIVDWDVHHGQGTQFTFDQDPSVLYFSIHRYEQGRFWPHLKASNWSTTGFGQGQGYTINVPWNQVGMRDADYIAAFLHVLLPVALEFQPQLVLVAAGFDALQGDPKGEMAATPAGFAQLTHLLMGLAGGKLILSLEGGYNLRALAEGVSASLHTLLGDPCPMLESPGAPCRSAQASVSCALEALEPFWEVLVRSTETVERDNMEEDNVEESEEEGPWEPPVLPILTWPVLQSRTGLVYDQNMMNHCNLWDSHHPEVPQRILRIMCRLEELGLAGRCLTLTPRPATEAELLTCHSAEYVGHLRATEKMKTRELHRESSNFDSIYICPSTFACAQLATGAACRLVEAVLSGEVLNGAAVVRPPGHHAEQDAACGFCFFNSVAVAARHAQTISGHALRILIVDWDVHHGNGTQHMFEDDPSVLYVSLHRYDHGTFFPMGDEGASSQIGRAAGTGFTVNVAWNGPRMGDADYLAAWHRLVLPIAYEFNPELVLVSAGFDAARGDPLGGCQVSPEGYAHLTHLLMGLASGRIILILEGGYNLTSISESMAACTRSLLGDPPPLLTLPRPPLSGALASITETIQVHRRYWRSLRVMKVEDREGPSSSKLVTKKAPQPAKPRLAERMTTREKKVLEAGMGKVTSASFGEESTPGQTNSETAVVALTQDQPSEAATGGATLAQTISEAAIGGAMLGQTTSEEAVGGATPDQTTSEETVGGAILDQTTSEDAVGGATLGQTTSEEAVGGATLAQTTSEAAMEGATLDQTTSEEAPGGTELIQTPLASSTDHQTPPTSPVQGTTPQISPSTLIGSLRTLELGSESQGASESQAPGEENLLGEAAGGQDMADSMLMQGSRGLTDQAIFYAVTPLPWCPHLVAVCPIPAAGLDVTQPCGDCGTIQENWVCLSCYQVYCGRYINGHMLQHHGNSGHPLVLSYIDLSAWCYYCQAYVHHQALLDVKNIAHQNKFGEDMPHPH
Method in brief: as §1

[3] = molecular target: T5, N-terminally labelled Nluc-Sirt2 fusion protein (Homo sapiens, UniProt Q8IXJ6); assay: NanoBRET assay, N-terminal Nluc-Sirt2 fusion in HEK293T cells
T5 sequence (Q8IXJ6 50-356): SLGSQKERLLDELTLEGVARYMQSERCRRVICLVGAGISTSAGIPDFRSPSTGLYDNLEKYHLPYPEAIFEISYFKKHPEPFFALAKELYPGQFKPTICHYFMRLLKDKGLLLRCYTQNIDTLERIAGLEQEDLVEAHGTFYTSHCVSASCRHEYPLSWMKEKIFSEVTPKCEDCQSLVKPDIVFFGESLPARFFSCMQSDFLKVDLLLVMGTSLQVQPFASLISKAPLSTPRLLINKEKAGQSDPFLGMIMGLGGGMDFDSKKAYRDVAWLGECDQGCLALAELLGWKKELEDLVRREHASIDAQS

Sirt2 [4] = molecular target: T6, Sirt2 (Homo sapiens, UniProt Q8IXJ6); assay: Determination of kinetic parameters for ZMAL and ZMML; format: biochemical; conditions: substrate of Sirt2; mean ± SD (n = 3)
T6 sequence (Q8IXJ6 56-356): T2 sequence (Q8IXJ6 56-356)

Sirt2 [5] = molecular target: T6, Sirt2; conditions: read-out: In vitro Sirt2 activity assay IC50; cited from earlier work
[6] = tested on: α-tubulin acetylation in PC-3M-luc cells; assay: Acetylation levels of α-tubulin by immunofluorescence; format: cell-based, human; conditions: 20 μM, 5 hours
Method in brief: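 PC-3M-luc cells were plated at 20 000 per well, incubated overnight at 37 °C and 5% CO2, then exposed to 20 μM test compound for 5 h. They were fixed in 4% PFA for 8–10 min at RT and extracted with PBS/0.1% Triton X-100. Blocking used PBS/0.1% Triton/5% FCS. […] Read-out was immunofluorescence microscopy.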

Sirt2_56-356 [7] = molecular target: T2, Sirt2_56-356; assay: Fluorescence polarization assay; format: binding
PC-3M-luc cells [8] = assay: Migration assay; format: cell-based, human
HGC-27 cells = assay: Cell viability assay; format: cell-based; conditions: Homo sapiens
Method in brief: (§2)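 MTS/PMS (20:1) viability assay. Cells were seeded at 2000 per well with test compound or vehicle (0.5% DMSO final) and incubated 72 or 120 h at 37 °C, 5% CO2. Absorbance was read 2–4 h after reagent addition. Media: HEK293T in DMEM with 10% FBS, 2 mM glutamine and 1% pen-strep; HGC-27 in DMEM:Ham's 12 (1:1) with 5% FCS.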

PC-3M-luc cells [9] = assay: Cell viability assay; format: cell-based, human; conditions: 3 days vs 5 days
HEK293T cells = assay: Cell viability assay; format: cell-based; conditions: Homo sapiens, HEK-293T
Method in brief: as §2

PC-3M-luc cells [10] = assay: Colony Forming Unit; format: cell-based, human
Method in brief: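 PC-3M-luc cells were grown in RPMI 1640 with 10% FBS, 2 mM glutamine and 1% pen-strep, then seeded at 250 cells per well. After 2–3 h, test compound or vehicle was added (0.5% DMSO final) and plates were incubated 7 days at 37 °C, 5% CO2. Cells were PBS-washed, fixed in 4% PFA for 20 min at RT and stained with 0.01% crystal violet for 30 min. Colonies were then counted.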

[11] = tested on: c-Myc protein levels in PC-3M-luc cells; assay: Western blot of c-Myc protein levels; format: cell-based, human; conditions: 24 h
[12] = tested on: KRas4a fatty acylation in HEK293T cells; assay: In cell inhibition of SIRT2 defatty-acylation of KRas-4a; format: cell-based, human; conditions: 25 μM
[13] = In vitro Sirt2 activity assay IC50, Table 2
[14] = tracer 13 2 μM, HEK293T, 2 h, mean ± SD

SMILES | IC50 (Sirt1_134-747) | IC50 (Sirt2_56-356 [1]; [13]) | IC50 (Sirt2_56-356 [2]) | IC50 (Sirt3_118-395) | IC50 (human recombinant HDAC1) | IC50 (human recombinant HDAC6) | IC50 [3] | other results
Cc1ccc(Cn2cc(COc3cccc(Cc4cnc(NC(=O)CSc5nc(C)cc(C)n5)s4)c3)nn2)cc1 [Compound 9] | > 100 µM | 0.17 ± 0.02 µM | 2 ± 0.3 µM | > 100 µM | > 100 µM | > 100 µM | 0.4 ± 0.02 µM | 
Cc1cc(C)nc(SCC(=O)Nc2ncc(Cc3cccc(OCc4cn(Cc5ccccc5C)nn4)c3)s2)n1 [Compound 8] | > 100 µM | 0.16 ± 0.02 µM | 3.9 ± 0.2 µM | > 100 µM | > 100 µM | > 100 µM | 1 ± 0.05 µM | 
CC(=O)NCCCCC(NC(=O)OCc1ccccc1)C(=O)Nc1ccc2c(C)cc(=O)oc2c1 (stereo not drawn) [ZMAL, Z-(Ac)Lys-AMC] |  |  |  |  |  |  |  | Km (Sirt2 [4]): 510 ± 95 µM
CCCCCCCCCCCCCC(=O)NCCCCC(NC(=O)OCc1ccccc1)C(=O)Nc1ccc2c(C)cc(=O)oc2c1 (stereo not drawn) [ZMML] |  |  |  |  |  |  |  | Km (Sirt2 [4]): 6.7 ± 1 µM
O=C(NCc1cccnc1)c1ccc2c(c1)C1C3CCC(C3)C1C(c1ccccc1)N2 (stereo not drawn) [AEM2, reference compound] |  |  |  |  |  |  |  | IC50 (Sirt2 [5]): 3.8 µM; IC50 ([3]; read-out: NanoBRET assay IC50, tracer 13 2 μM, HEK293T, 2 h, mean ± SD): 5.2 ± 0.2 µM
COCCn1cc(COc2cccc(Cc3cnc(NC(=O)CSc4nc(-c5ccccc5)cc(-c5ccccc5)n4)s3)c2)nn1 [Compound 7] | > 100 µM |  | > 100 µM | > 100 µM | > 100 µM | > 100 µM |  | IC50 (Sirt2_56-356 [1]; Sirt2 Deacet. IC50, mean ± SD): 620 ± 72 µM; decreased potency compared to the positive control SirReal2 (Sirt2_56-356 [1]; Sirt2 deacetylation): more than 1000 fold; acetylation levels of α-tubulin [6]: Only weak effects; Sirt2 binding in the FP assay compared to SirReal2 (in words) (Sirt2_56-356 [7]): weaker binding; NanoBRET assay IC50 [3, 14]: did not detect cellular Sirt2 binding
CCCCCCCC(=O)Nc1ncc(Cc2cccc(OCc3cn(CCOC)nn3)c2)s1 [Compound 5] | > 100 µM |  |  | > 100 µM | > 100 µM | > 100 µM |  | IC50 (Sirt2_56-356 [1]; Sirt2 Deacet. IC50, mean ± SD): 0.46 ± 0.21 µM; inhibition at 20 µM (Sirt2_56-356 [2]; read-out: Sirt2 Demyr. percentage of inhibition): 23.2%; inhibition at 10 µM (PC-3M-luc cells [8]; Homo sapiens, read-out: migration inhibition): 35%; Sirt2 binding in the FP assay compared to SirReal2 (in words) (Sirt2_56-356 [7]): weaker binding; NanoBRET assay IC50 [3, 14]: did not detect cellular Sirt2 binding
Cc1cc(C)nc(SCC(=O)Nc2ncc(Cc3cccc(OCc4cn(Cc5ccc(OCCN6CCOCC6)cc5)nn4)c3)s2)n1 [Compound 12] | > 100 µM | 0.12 ± 0.01 µM |  | > 100 µM | > 100 µM | > 100 µM | 0.098 ± 0.004 µM | GI50 (HGC-27 cells): 8.21 ± 0.59 µM; dependence of the effect on cell viability on incubation time (PC-3M-luc cells [9]): higher effects on the cell viability of PC-3M-luc cells could be observed after prolonged incubation time; GI50 (HEK293T cells): 7.7 ± 0.71 µM; effect on colony formation (in words) (PC-3M-luc cells [10]): Colony formation was almost completely prevented; concentration-dependent effect on cell migration (PC-3M-luc cells [8]): concentration-dependent inhibition of migration; c-Myc protein levels (in words) ([11]; 10 μM): completely absent; concentration dependence of c-Myc levels [11]: reduced in a concentration-dependent manner; acetylation levels of α-tubulin [6]: elevated; KRas4a acylation levels (in words) [12]: increased acylation levels of KRas4a compared to DMSO treated cells; IC50 (Sirt2_56-356 [7]): 0.07 ± 0.02 µM; NanoBRET binding in digitonin permeabilized vs untreated cells ([3]; digitonin 50 μg mL−1): None of the tested compounds revealed significant differences in the NanoBRET signals between permeabilized (digitonin) and untreated cells
